Measured values taken from PMC4784479 (Arthritis & rheumatology (Hoboken, N.J.), 2015).
*1 amine or outer side, *2 acyl side, *3 side chain or, on linkers, in order; H or OH if unused. Where a SMILES comes first, the peptide text is derived from it. Bridges are numbered along the chain shown (N, C = ends). Where no end group is shown, it is not given here. [ ]: non-standard residue; d: D form. X1 = O=C(O)C[C@@H](C(=O)[*:2])N(CCCCN[*:3])[*:1]; X2 = C[C@@H](C(=O)[*:2])N(CCCCN[*:3])[*:1]; CO = O=C([*:1])[*:2]

Experiments:
primary mouse BMCs = assay: In vitro OC differentiation, primary mouse BMCs; type: cell-based; settings: SE ligand 65–79*0401 29 μM, Fig. 1J
Outline: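 Primary bone marrow cells from mouse femurs and tibias were plated at 2 × 10^5/well in MEM with 10% FBS and penicillin/streptomycin. They received 10 ng/ml M-CSF alone for 2 d, then 4 d more with 10 ng/ml M-CSF plus 20 ng/ml RANKL, with or without SE ligand 65–79*0401 (29 μM). Cultures were fixed and TRAP-stained. TRAP-positive cells with more than three nuclei were counted. Results are mean ± SEM; Student's t-test.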

DBA/1 mice with CIA = assay: Collagen-induced arthritis; type: in vivo, mouse; settings: disease amelioration at ng/kg-range doses; comparison with ref 24–26
recombinant mouse CRT = molecular target: T1, recombinant mouse CRT (Mus musculus, UniProt P14211); assay: SPR direct interaction with CRT; type: binding; settings: immobilized recombinant CRT, Fig. 1A
T1 sequence (P14211 18-416): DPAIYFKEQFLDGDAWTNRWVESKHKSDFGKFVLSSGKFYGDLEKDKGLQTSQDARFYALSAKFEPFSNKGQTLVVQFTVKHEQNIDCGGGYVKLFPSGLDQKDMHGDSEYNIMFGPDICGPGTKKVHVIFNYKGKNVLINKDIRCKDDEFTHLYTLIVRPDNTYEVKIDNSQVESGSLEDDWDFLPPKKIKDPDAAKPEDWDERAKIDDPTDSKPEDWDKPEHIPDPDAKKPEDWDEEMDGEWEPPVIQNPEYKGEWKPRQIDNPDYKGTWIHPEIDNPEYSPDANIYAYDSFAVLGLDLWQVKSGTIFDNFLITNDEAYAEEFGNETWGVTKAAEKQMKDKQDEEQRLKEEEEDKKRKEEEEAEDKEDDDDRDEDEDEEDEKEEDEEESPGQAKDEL
Outline: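 Direct binding was measured by SPR on a CM5 chip preconditioned with NaOH, HCl and SDS pulses and activated with EDC/NHS. Recombinant mouse CRT was amine-coupled at 100 μg/ml (about 5500 RU), then ethanolamine-blocked. Analytes were injected at various concentrations at 25°C and 10 μl/min in HEPES pH 7.4 buffer with KCl, CaCl2, ZnCl2 and P-20. Signal was read in real time as resonance units.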

[1] = molecular target: T2, SE-activated NO signaling (Mus musculus, UniProt P14211); assay: SE ligand-activated NO signaling assay; type: cell-based; settings: Linear DKCLA 170 μM, SE ligand 65–79*0401 57 μM, Fig. 1F
T2 sequence (P14211 18-416): T1 sequence (P14211 18-416)

Compound	Incremental SE-activated OC differentiation (primary mouse BMCs)	In vivo potency in CIA relative to emerging drugs (mg/kg-range doses) (DBA/1 mice with CIA)	Interaction with CRT (SPR) (recombinant mouse CRT)	Inhibition of SE ligand-activated NO signaling [1]
CC(C)C[C@@H]1NC(=O)[C@H](CS)NC(=O)[C@H](CCCCN)NC(=O)[C@H](CC(=O)O)N(C(=O)[C@@H](N)Cc2c[nH]c3ccccc23)CCCCNC(=O)NCCCCN([C@@H](C)C(N)=O)C1=O [HS(4–4)c Trp] (H-W[X1]KCL[X2]-NH2; linker 2-6 via CO; N-terminus and C-terminus assumed)	significantly inhibited	1,000,000 fold		
Ac-DKCLA (N-terminus assumed) [DKCLA]			interacted with CRT	specifically blocked SE ligand-activated NO signaling
